Experimental data reported in ChEMBL document CHEMBL1149259, “Potent N-(1,3-thiazol-2-yl)pyridin-2-amine vascular endothelial growth factor receptor tyrosine kinase inhibitors with excellent pharmacokinetics and low affinity for the hERG ion channel” (J Med Chem, 2004).
Activity calls are given as the source filed them. No cut-off for these calls is given here.

Experiments:
[1] = biological target: T1, Vascular endothelial growth factor receptor 2 (Homo sapiens, UniProt P35968); assay: Inhibition of VEGF-induced KDR autophosphorylation expressed in HEK293 cells; assay type: functional, cell-based
[2] = Metabolic stability in rat liver microsome; assay type: ADME; details: liver microsomes
[3] = biological target: T1, Vascular endothelial growth factor receptor 2; assay: Inhibition of KDR
[4] = biological target: Voltage-gated inwardly rectifying potassium channel KCNH2 (Homo sapiens, UniProt Q12809); assay: Displacement of [35S][…] from human ERG expressed in HEK293 cells; assay type: cell-based; details: read-out: Inflection point
[5] = Half life in Beagle dog at 0.25 mg/kg, iv and 1 mg/kg, po; assay type: ADME, organism-based, Canis lupus familiaris; details: in vivo
Procedure, shortened: (§1)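 Fasted beagle dogs, two per compound; iv 0.25 mg/kg as a DMSO solution, po 1 mpk as a solution in HCl-acidified methocel or 0.05 M citric acid (aq). Half-life, plasma clearance and steady-state volume of distribution taken from the iv leg; values are the average of the two dogs.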

[6] = Lipophilicity, log P of the compound; assay type: physicochemical; details: octanol/water
Homo sapiens = species on record: Homo sapiens; assay: Protein binding in human plasma; details: read-out: PPB (converted)
[7] = Volume of distribution in Beagle dog at 0.25 mg/kg, iv and 1 mg/kg, po; assay type: ADME, organism-based, Canis lupus familiaris; details: in vivo, read-out: Vdss; procedure, shortened: as §1
[8] = Clearance in Beagle dog at 0.25 mg/kg, iv and 1 mg/kg, po; assay type: ADME, organism-based, Canis lupus familiaris; details: in vivo; procedure, shortened: as §1
Canis familiaris [9] = assay: Increase in QT prolongation in anesthetized dog at 0.59 uM plasma level; assay type: functional, Canis lupus familiaris
[10] = Half life in Beagle dog at 1 mg/kg, iv and 1 mg/kg, po; assay type: ADME, organism-based, Canis lupus familiaris; details: in vivo
Procedure, shortened: (§2)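 Fasted beagle dogs, two per compound; iv 1 mg/kg as a DMSO solution; po 1 mg/kg as a solution in 0.05 M citric acid (aq) or HCl-acidified methocel. Plasma half-life, clearance, Vdss and oral bioavailability F taken as the average of the two dogs.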

[11] = Bioavailability in Beagle dog at 1 mg/kg, iv and 1 mg/kg, po; assay type: ADME, organism-based, Canis lupus familiaris; details: in vivo; procedure, shortened: as §2
[12] = Volume of distribution in Beagle dog at 1 mg/kg, iv and 1 mg/kg, po; assay type: ADME, organism-based, Canis lupus familiaris; details: in vivo, read-out: Vdss; procedure, shortened: as §2
[13] = Clearance in Beagle dog at 1 mg/kg, iv and 1 mg/kg, po; assay type: ADME, organism-based, Canis lupus familiaris; details: in vivo; procedure, shortened: as §2
Cytochrome P450 2D6 = Cytochrome P450 2D6 (Homo sapiens, UniProt P10635); assay: Inhibition of human CYP2D6; assay type: ADME
Procedure, shortened: (§3)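 Human liver microsomes; inhibition of probe-substrate metabolism measured with diclofenac (CYP2C9), […] (CYP2D6) and testosterone (CYP3A4).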

Cytochrome P450 2C9 = Cytochrome P450 2C9 (Homo sapiens, UniProt P11712); assay: Inhibition of human CYP2C9; assay type: ADME; procedure, shortened: as §3
Cytochrome P450 3A4 = Cytochrome P450 3A4 (Homo sapiens, UniProt P08684); assay: Inhibition of human CYP3A4; assay type: ADME; procedure, shortened: as §3
Canis familiaris [14] = assay: Increase in QT prolongation in anesthetized dog up to 22 uM plasma level; assay type: functional, organism-based; details: Canis lupus familiaris
Canis familiaris [15] = assay: Increase in QT prolongation in anesthetized dog up to 60 uM plasma level; details: Canis lupus familiaris
[16] = Volume of distribution in Sprague-Dawley rat at 2 mg/kg, iv and 10 mg/kg, po; assay type: ADME, organism-based; details: in vivo, read-out: Vdss
Procedure, shortened: (§4)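 Fasted male Sprague-Dawley rats, three per group: 2 mg/kg bolus iv as a DMSO solution and 10 mg/kg by oral gavage as a solution in 0.05 M citric acid. Clearance, Vdss and F given as mean with standard deviation.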

[17] = Clearance in rhesus monkey at 1 mg/kg, iv and 1 mg/kg, po; assay type: ADME, organism-based, Macaca mulatta; details: in vivo
Procedure, shortened: (§5)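 Fasted rhesus monkeys, two, crossover design: 1 mg/kg po as a solution in 0.05 M citric acid, and on a separate occasion 1 mg/kg iv as a DMSO solution. Half-life, clearance, Vdss and F reported as the two-animal average.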

[18] = Volume of distribution in rhesus monkey at 1 mg/kg, iv and 1 mg/kg, po; assay type: ADME, organism-based, Macaca mulatta; details: in vivo, read-out: Vdss; procedure, shortened: as §5
[19] = biological target: Vascular endothelial growth factor receptor 2 (Mus musculus, UniProt P35918); assay: Inhibition of VEGF-induced mouse lung KDR phosphorylation
Procedure, shortened: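 Tyrosine phosphorylation of lung KDR compared between treated and untreated lungs as a function of dose and time after dosing. In vivo IC50 expressed as plasma concentration.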

[20] = Clearance in Sprague-Dawley rat at 2 mg/kg, iv and 10 mg/kg, po; assay type: ADME, organism-based; details: in vivo; procedure, shortened: as §4
[21] = Bioavailability in rhesus monkey at 1 mg/kg, iv and 1 mg/kg, po; assay type: ADME, organism-based, Macaca mulatta; details: in vivo; procedure, shortened: as §5
Rhesus monkey = assay: Metabolic stability measured as N-Glucuronidation of the parent compound in iv dosed rhesus monkey; assay type: ADME, organism-based, Macaca mulatta; details: in vivo
Rattus norvegicus = assay: Metabolic stability measured as N-Glucuronidation of the parent compound in iv dosed rat; assay type: ADME, organism-based; details: in vivo

Sequence of Voltage-gated inwardly rectifying potassium channel KCNH2 (Q12809 whole entry): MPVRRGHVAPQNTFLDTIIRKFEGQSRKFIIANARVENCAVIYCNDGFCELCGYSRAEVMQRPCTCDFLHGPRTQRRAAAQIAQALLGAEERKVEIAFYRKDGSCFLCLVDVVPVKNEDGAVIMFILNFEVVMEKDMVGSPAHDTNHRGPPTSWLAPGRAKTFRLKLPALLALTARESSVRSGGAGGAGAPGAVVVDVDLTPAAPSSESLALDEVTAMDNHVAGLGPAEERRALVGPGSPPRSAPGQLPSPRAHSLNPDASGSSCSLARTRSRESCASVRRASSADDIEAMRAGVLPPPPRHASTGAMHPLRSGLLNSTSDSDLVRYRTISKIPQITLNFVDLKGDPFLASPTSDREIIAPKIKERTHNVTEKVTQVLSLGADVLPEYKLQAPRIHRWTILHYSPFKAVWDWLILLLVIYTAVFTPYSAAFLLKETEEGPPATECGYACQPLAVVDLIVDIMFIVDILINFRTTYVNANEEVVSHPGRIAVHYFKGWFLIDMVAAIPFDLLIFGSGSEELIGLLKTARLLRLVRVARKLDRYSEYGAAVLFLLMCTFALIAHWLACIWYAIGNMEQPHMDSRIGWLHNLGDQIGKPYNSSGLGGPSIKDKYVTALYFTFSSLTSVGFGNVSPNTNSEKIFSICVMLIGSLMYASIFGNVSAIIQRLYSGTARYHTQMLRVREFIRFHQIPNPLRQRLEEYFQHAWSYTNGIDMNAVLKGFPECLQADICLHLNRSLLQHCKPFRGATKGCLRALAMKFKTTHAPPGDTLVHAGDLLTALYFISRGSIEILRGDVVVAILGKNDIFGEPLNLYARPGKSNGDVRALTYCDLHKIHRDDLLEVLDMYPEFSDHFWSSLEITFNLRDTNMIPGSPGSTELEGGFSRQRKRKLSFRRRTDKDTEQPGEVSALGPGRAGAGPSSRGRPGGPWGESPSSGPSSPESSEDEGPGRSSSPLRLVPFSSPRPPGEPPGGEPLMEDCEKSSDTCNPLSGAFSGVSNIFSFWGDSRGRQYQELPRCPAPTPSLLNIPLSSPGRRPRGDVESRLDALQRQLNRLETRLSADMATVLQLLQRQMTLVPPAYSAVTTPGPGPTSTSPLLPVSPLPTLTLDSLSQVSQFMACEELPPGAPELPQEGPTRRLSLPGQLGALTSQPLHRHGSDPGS
T1 sequence (P35968 whole entry): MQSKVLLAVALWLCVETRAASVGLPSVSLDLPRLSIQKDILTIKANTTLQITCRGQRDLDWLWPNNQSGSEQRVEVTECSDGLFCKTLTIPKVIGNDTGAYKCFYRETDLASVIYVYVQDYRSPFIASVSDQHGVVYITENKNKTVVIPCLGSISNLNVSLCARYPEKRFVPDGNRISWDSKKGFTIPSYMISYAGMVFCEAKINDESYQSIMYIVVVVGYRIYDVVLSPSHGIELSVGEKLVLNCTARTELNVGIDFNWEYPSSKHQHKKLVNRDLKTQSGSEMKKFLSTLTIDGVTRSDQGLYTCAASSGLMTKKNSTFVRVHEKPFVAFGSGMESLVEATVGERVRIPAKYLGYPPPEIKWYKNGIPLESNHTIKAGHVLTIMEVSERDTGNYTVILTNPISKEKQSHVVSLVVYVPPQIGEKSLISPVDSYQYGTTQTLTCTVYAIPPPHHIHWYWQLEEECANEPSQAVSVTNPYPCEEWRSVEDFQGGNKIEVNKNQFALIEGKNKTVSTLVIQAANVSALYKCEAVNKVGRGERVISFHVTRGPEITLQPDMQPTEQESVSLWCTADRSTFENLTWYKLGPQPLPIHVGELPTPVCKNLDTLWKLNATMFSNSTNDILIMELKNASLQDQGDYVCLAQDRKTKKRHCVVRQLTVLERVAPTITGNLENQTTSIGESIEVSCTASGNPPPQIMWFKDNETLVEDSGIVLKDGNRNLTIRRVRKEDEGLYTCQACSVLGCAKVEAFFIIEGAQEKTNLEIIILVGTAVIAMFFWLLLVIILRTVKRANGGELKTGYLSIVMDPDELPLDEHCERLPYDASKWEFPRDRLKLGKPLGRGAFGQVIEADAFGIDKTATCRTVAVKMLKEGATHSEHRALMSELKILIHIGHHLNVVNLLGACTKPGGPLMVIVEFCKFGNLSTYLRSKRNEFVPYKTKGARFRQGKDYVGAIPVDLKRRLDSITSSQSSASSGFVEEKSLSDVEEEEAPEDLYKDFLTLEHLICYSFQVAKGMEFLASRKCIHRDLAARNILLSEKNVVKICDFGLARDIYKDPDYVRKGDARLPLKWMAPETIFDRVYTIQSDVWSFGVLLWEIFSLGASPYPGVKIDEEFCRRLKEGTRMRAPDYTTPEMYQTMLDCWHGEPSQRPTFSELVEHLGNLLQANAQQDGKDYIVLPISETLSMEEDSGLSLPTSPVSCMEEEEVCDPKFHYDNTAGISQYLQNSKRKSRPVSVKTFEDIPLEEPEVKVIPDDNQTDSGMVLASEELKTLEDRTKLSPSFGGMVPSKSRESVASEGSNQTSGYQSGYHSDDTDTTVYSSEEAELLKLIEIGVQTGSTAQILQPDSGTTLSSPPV
Sequence of Cytochrome P450 3A4 (P08684 whole entry): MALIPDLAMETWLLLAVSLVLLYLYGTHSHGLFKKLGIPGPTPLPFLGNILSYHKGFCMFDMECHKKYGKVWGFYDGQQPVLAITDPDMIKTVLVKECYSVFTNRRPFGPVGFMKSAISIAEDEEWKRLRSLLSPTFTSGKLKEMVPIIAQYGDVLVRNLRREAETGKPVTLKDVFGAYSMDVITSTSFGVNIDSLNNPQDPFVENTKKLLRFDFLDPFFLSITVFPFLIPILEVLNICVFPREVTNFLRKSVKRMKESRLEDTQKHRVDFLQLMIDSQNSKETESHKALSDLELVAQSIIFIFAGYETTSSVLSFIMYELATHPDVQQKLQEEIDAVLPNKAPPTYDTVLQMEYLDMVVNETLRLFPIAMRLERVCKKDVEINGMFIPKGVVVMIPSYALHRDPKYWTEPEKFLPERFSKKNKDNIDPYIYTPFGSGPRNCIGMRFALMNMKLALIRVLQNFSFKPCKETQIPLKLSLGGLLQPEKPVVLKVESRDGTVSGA
Sequence of Cytochrome P450 2C9 (P11712 whole entry): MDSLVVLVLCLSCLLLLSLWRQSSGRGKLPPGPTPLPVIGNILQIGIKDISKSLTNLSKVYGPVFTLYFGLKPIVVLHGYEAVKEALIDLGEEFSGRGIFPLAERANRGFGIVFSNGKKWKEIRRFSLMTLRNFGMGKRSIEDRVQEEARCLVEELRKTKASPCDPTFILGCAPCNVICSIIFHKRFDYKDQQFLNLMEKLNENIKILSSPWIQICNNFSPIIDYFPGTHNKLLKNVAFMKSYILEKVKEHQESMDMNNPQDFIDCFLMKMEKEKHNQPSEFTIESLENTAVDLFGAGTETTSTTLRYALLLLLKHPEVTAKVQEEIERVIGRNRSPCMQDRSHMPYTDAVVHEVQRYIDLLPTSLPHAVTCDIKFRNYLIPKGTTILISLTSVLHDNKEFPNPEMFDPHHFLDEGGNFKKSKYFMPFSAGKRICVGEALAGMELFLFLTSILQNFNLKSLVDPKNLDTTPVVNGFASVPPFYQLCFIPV
Sequence of Cytochrome P450 2D6 (P10635 whole entry): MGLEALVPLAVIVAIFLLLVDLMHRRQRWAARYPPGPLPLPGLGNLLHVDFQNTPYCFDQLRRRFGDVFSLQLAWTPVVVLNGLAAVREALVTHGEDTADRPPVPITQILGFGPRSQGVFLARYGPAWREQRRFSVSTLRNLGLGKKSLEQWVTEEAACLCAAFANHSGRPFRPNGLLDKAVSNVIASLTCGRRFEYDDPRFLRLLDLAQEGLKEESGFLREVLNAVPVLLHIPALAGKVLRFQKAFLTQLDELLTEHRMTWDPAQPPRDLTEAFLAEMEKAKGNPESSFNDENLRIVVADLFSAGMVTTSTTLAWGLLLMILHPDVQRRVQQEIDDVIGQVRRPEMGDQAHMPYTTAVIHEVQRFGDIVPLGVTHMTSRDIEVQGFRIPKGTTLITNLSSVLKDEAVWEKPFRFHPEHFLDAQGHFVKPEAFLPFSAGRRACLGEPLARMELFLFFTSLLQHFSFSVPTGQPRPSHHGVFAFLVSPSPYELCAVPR

Row | Compound | IC50 [1] [nM] | IC50 [3] [nM] | logP [6] | bioavailability [11] [%] | Vd [12] [L/kg] | clearance [13] [mL/min/kg] | IC50 [4] [nM] | also measured
1 | c1ccc(-c2cnc(Nc3cc(CN4CCCC4)ccn3)s2)cc1 | 15 | 3 |  |  |  |  |  | half-life [2]: 8 min
2 | N#Cc1cnc(Nc2cc(CN3CCN(C(N)=O)CC3)ccn2)s1 |  |  |  |  |  |  | 24700 | half-life [5]: 2.9 h; Vd [7]: 0.34 L/kg; clearance [8]: 2.6 mL/min/kg
3 | c1ccc(-c2cnc(Nc3ccc(CN4CCCC4)cn3)s2)cc1 |  |  |  |  |  |  | 8 | Activity (Canis familiaris [9]): 10%
4 | CNC(=O)N1CCN(Cc2ccnc(Nc3ncc(C#N)s3)c2C)CC1 |  |  |  |  |  |  |  | IC50 (Cytochrome P450 2D6): > 100000 nM; IC50 (Cytochrome P450 2C9): > 100000 nM; IC50 (Cytochrome P450 3A4): > 100000 nM; Activity (Canis familiaris [14]): inactive
5 | CC(=O)N1CCN(Cc2ccnc(Nc3ncc(-c4ccccc4)s3)c2)CC1 | 43 | 8 |  |  |  |  | 240 | 
6 | CS(=O)(=O)N1CCN(Cc2ccnc(Nc3ncc(-c4ccccc4)s3)c2)CC1 |  |  |  |  |  |  | 130 | 
7 | CNC(=O)N1CCN(Cc2ccnc(N(c3ncc([14C]#N)s3)C3O[C@H](C(=O)O)[C@@H](O)[C@H](O)[C@H]3O)c2)CC1 (stereo partly specified) |  |  |  |  |  |  |  | Stability (Rhesus monkey): 63.3%; Stability (Rattus norvegicus): 37.6%

More lines, main results first:

Row | IC50 [1] [nM] | IC50 [3] [nM] | logP [6] | bioavailability [11] [%] | Vd [12] [L/kg] | clearance [13] [mL/min/kg] | Compound | IC50 [4] [nM] | also measured
8 | 40 | 10 | 2.74 |  |  |  | CN(C)C(=O)N1CCN(Cc2ccnc(Nc3ncc(C#N)s3)c2)CC1 | 3510 | half-life [5]: 2 h; fraction unbound (Homo sapiens): 0.041; Vd [7]: 0.88 L/kg; clearance [8]: 7.4 mL/min/kg
9 | 35 | 9 | 1.68 | 61 | 0.47 | 0.88 | N#Cc1cnc(Nc2cc(CN3CCN(C(=O)CO)CC3)ccn2)s1 | 9870 | half-life [10]: 6.6 h; fraction unbound (Homo sapiens): 0.262
10 | 43 | 8 |  |  |  |  | N#Cc1cnc(Nc2cc(CN3CCOCC3)ccn2)s1 |  | half-life [5]: 2.5 h; Vd [7]: 1 L/kg; clearance [8]: 12.4 mL/min/kg
11 | 41 | 13 | 2.05 | 87 | 0.72 | 1.2 | CC(=O)N1CCN(Cc2ccnc(Nc3ncc(C#N)s3)c2)CC1 |  | half-life [10]: 7.2 h; Activity (Canis familiaris [15]): inactive
12 | 27 | 12 | 2.06 | 99 | 0.72 | 0.51 | CNC(=O)N1CCN(Cc2ccnc(Nc3ncc(C#N)s3)c2)CC1 | 9280 | Vd [16]: 1.5 L/kg; clearance [17]: 17.2 mL/min/kg; IC50 (Cytochrome P450 2D6): > 50000 nM; IC50 (Cytochrome P450 2C9): > 50000 nM; IC50 (Cytochrome P450 3A4): > 50000 nM; Vd [18]: 1.3 L/kg; IC50 [19]: 90 nM; clearance [20]: 13.3 mL/min/kg; bioavailability [21]: 43%
13 | 31 | 7 | 2.06 | 95 | 0.96 | 1.8 | CS(=O)(=O)C1CCN(Cc2ccnc(Nc3ncc(C#N)s3)c2)CC1 |  | 
